OX1R antag-1 – OX1R (HCRTR1) antagonists, primary screen, fluorescence, CHO/OX1R cells, Fluo-8 calcium, orexin A | AID 434989, 2010 | 0.43% of 330,000 active | Orexin/Hypocretin receptor type 1 (Homo sapiens), O43613 | inhibition, % at 5 µM | Fluo-8 calcium fluorescence;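 active = inhibition above its plate's threshold, mean inhibition of all tested compounds on the plate plus 3 SD, cut at about 37% in these data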
Target sequence (O43613 whole entry, looked up): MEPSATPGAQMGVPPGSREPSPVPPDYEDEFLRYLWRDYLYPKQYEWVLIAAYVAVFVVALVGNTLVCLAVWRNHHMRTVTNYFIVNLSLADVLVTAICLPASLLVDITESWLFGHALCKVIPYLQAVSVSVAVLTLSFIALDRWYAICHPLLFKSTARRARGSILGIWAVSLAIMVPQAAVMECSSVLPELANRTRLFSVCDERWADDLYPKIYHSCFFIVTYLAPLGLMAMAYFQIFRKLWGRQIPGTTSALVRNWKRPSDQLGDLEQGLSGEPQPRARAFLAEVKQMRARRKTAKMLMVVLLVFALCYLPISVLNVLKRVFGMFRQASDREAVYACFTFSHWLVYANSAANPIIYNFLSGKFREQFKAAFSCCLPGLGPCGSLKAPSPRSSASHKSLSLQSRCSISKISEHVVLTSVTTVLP
CHO-K1 Ca antag – M1 antagonist counterscreen hit in parental CHO-K1 cells | AID 602250 | inhibition, % at 3 µM | 0.6% of 360,000 active | ATP-induced calcium, Fluo-8 fluorescence;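 active = inhibition above a per-plate cutoff, the plate's mean sample inhibition plus 3 SD, cut at about 24% in these data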
OX1R antag-2 – antagonists of human orexin 1 receptor (OX1R). Orexin/Hypocretin receptor type 1 (Homo sapiens), O43613. OX1R-expressing cells, FRET antagonist read-out. inhibition, % at 6.6 µM. 1.8% of 330,000 active; in the data active = inhibition mostly above about 38%, no sharp cut-off; inactive = mostly below about 40%
M1 ag parental – counter-screen for M1 agonists: effect in parental CHO-K1 cells. activation, % at 3 µM. Fluo-8 calcium fluorescence; scaled to maximal ATP response, vehicle zero. 0.48% of 360,000 active. AID 602248, 2012; in the data active = activation above about 15%;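 note: untransfected CHO-K1 host cells lacking M1 receptor as counterscreen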
CHO parental Ca – ATP-evoked calcium signal inhibitors, parental CHO, primary screen, counter-screen for OX1R antagonist project, cell-based, fluorescence, Fluo-8 calcium dye; parental CHO-K1, ATP-induced calcium, Fluo-8 fluorescence; inhibition, % at 5.6 µM; 0.63% of 330,000 active;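 active = inhibition above that plate's mean sample inhibition plus 3 SD, cut at about 26% in these data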
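Test system: untransfected parental CHO cell line; also added: ATP stimulus; dosing: 5.6 µM, single dose; signal: calcium-sensitive Fluo-8 fluorescence; measure: percent inhibition of ATP-evoked calcium rise, normalized to controls; benchmarks: low control ATP plus DMSO, high control DMSO only; replication: one well per compound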
CHO-K1 Ca PAM – nonselective calcium activators in parental CHO-K1 cells, primary screen, counter-screen for M1 PAM project, cell-based, Fluo-8 calcium fluorescence, full deck, 1536-well; ATP EC20; 0% at ATP EC20, 100% at ATP max; activation, % at 3 µM; 0.02% of 360,000 active; AID 602247, 2012;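 active = activation above the run cutoff, the mean activation of all test compounds plus 3 SD, cut at about 40% in these data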;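 note: peak over basal fluorescence ratio in a 140 s read after ATP addition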
Numbers stand for hits; . = inactive; / = not tested or not shown. An excerpt weighted towards active compounds, which were near 2.9% of everything screened.

SMILES	OX1R antag-1	CHO-K1 Ca antag	OX1R antag-2	M1 ag parental	CHO parental Ca	CHO-K1 Ca PAM
CSc1ccccc1NC(=O)CN1C(=O)C2CC=CCC2C1=O (centres undefined)	/	.	/	.	/	.
CC1CCCCC12NC(=O)N(CC(=O)c1ccc3c(c1)OCO3)C2=O (centres undefined)	.	32	.	.	.	.
Clc1cccc(CNc2ccn3nc(-c4ccco4)cc3n2)c1	/	26	/	.	/	.
O=C(N/N=C/c1ccc(Cl)cc1Cl)c1ccc2nc[nH]c2c1	.	.	35	.	.	.
Cc1c(C(=O)NC2CC(=O)N(c3ccc4c(c3)OCCO4)C2)cccc1[N+](=O)[O-] (centres undefined)	.	.	.	.	.	.
CC(=O)NS(=O)(=O)c1ccc(Nc2ccc([N+](=O)[O-])c3nonc23)cc1	.	.	76	.	.	.
O=[N+]([O-])c1c(NCCCO)cc(Sc2ccc(Cl)cc2)c2nonc12	.	.	.	.	.	.
Cc1cc(NC(=O)Cn2c(=O)oc3ccccc32)no1	.	.	.	.	.	.
Cc1ccc2[nH]cc(C(=O)CN3CCN(c4ccccc4F)CC3)c2c1	.	.	.	15.8	.	.
CCCc1ccc(OCC(=O)Nc2cc(S(=O)(=O)CC)ccc2O)cc1	.	.	.	16	.	.
CCCCCC(=O)N/N=C/c1ccc([N+](=O)[O-])o1	.	.	35.5	.	.	.
CCCCC#Cc1cncc(C(=O)NN)c1	.	.	.	19	.	.
O=C(/C=C/c1ccco1)Nc1ccc2nc3n(c(=O)c2c1)CCCC3	.	.	.	.	.	.
CCCNC(=O)c1ccc2c(c1)S(=O)(=O)c1ccccc1C2=O	.	.	74.1	.	.	.
COc1ccccc1C(=O)Nc1sc(C(=O)N2CCCC2)c(C)c1C#N	.	.	.	.	.	.
Cn1c(=O)cc(OCCCC(=O)N2CCN(c3ccccc3)CC2)c2ccccc21	.	30	.	.	.	.
C#CCOCCOCCOCCNc1nc(N2CCN(C(=O)CCCCCCCCCCNC(=O)Cn3cc(C[C@@H](C)O)nn3)CC2)nc(N2CCN(C(=O)CCCCCCCCCCNC(=O)[C@@H]([C@H](C)CC)n3cc(CCCCCN)nn3)CC2)n1	.	.	.	.	.	.
O=C(Nc1cccc(F)c1)c1ccccc1	.	35.5	.	.	.	.
C[C@H](CO)N1C[C@H](C)[C@@H](CN(C)S(=O)(=O)c2ccc(F)cc2)Oc2ccc(NS(=O)(=O)c3ccccc3)cc2C1=O	.	.	.	.	.	.
O=C(NCCC1CCCCN1S(=O)(=O)c1ccc(F)cc1)C(=O)NCCN1CCOCC1 (centres undefined)	.	.	.	.	.	.
CCOC(=O)N1CCC(NC(=O)c2cc(C(=O)Nc3ccc(S(=O)(=O)N4CCCCC4)cc3)ccc2CO)CC1	.	.	.	19	.	.
CCOc1ccc(N/C(N)=N/c2nc(C)cc(C)n2)cc1	57.6	.	.	16.5	49.1	.
C/C(=N/Nc1ccc(C(=O)c2c(C)cc3ccccn23)cc1[N+](=O)[O-])c1ccc(O)cc1	/	.	/	.	/	.
Cc1ccc(S(=O)(=O)N2CCOCC2)cc1NC(=O)COC(=O)CNC(=O)c1ccc(C(C)(C)C)cc1	.	.	.	.	.	.
C=C(C(=O)Nc1ccccc1)c1ccc(C)cc1	.	.	.	.	.	.
SMILES	OX1R antag-1	CHO-K1 Ca antag	OX1R antag-2	M1 ag parental	CHO parental Ca	CHO-K1 Ca PAM
O=C(CCC(=O)OCC(=O)c1ccc([N+](=O)[O-])cc1)Nc1ccccc1Cl	.	.	58	.	.	.
O=C1OC(CN(Cc2ccccc2)Cc2ccccc2)CN1N=Cc1ccc([N+](=O)[O-])o1 (centres undefined)	/	.	/	.	/	.
Cc1nn(CC(=O)OCC(=O)NC(C)c2ccccc2)c(C)c1[N+](=O)[O-] (centres undefined)	.	.	.	.	.	.
COC(=O)NNC(=O)c1ccc(Cl)cc1Cl	.	.	.	.	.	.
O=C(CSC1=Nc2ccccc2C2CC=NN12)Nc1ccc2c(c1)OCO2 (centres undefined)	/	.	/	.	/	.
Cc1cccnc1NC(=O)CCc1c[nH]c2ccccc12	.	24	.	.	.	.

Screening results: PubChem, The Scripps Research Institute Molecular Screening Center
